In brackets after ≈: the same amount, converted by molar mass.
What was measured:
[1] = Oral bioavailability in dog at 10 mg/kg; format: ADME, organism-based, Canis lupus familiaris; conditions: in vivo
Outline: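 Fed dogs (n = 4) given 1 mg/kg iv and 10 mg/kg po. Plasma was deproteinized with methanol containing internal standard, centrifuged, and diluted in 0.01 mol/L ammonium formate/[MeCN/formic acid 100:0.2] (7:3). F was calculated per animal from AUC_0–24h after oral versus intravenous dosing in the same dog.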

[2] = Solubility of the compound in lapanese pharmacopoeia second fluid at pH 6.8; format: physicochemical; conditions: Japanese Pharmacopoeia second fluid
Outline: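 Solubility was measured in Japanese Pharmacopoeia second fluid, pH 6.8. After incubation, precipitate was removed by filter-plate filtration and dissolved compound in the filtrate was quantified by HPLC.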

[3] = AUC (0 to 24 hrs) in nu/nu BALB/c mouse at 100 mg/kg, po; format: ADME, organism-based; design: time < 24 hr, dose 100 mg/kg, route oral; conditions: plasma
[4] = AUC (0 to 24 hrs) in dog at 1 mg/kg, iv; format: ADME, organism-based, Canis lupus familiaris; design: time < 24 hr, dose 1 mg/kg, route intravenous; conditions: plasma
Outline: (§1)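 Fed dogs were dosed at 1 mg/kg iv and 10 mg/kg po. Plasma was collected over 0–24 h, deproteinized with methanol containing an internal standard, centrifuged, and diluted with 0.01 mol/L ammonium formate/(MeCN/formic acid 100:0.2) (7:3) for compound quantitation. AUC_0–24h is reported as mean ± SD of four animals.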

[5] = Oral bioavailability in rat at 10 mg/kg; format: ADME, organism-based; conditions: in vivo
Outline: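 Rats (n = 3, listed as non-fasted) given 1 mg/kg iv and 10 mg/kg po. Plasma was deproteinized with methanol containing internal standard, centrifuged, and diluted in 0.01 mol/L ammonium formate/[MeCN/formic acid 100:0.2] (7:3). F was calculated from mean AUC_0–24h values after oral and intravenous dosing.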

[6] = AUC (0 to 24 hrs) in rat at 1 mg/kg, iv; format: ADME, organism-based; design: time < 24 hr, dose 1 mg/kg, route intravenous; conditions: plasma
Outline: (§2)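 Rats were given 1 mg/kg iv or 10 mg/kg po and were non-fasted. Plasma was sampled over 0–24 h, deproteinized with methanol plus an internal standard, centrifuged, diluted in 0.01 mol/L ammonium formate/(MeCN/formic acid 100:0.2) (7:3), and centrifuged again. AUC_0–24h is reported as mean ± SD of three animals.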

[7] = Clearance in rat at 1 mg/kg, iv and 10 mg/kg, po; format: ADME, organism-based; conditions: in vivo
Outline: (§3)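 Single doses were given to rats and dogs: 1 mg/kg iv and 10 mg/kg po. Plasma was deproteinized with methanol containing internal standard, then diluted with 0.01 mol/L ammonium formate/(MeCN/formic acid) 7:3. Rat values are the mean ± SD of three non-fasted animals. Dog values come from four fed animals, with F calculated per animal from AUC0–24h.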

[8] = AUC (0 to 24 hrs) in rat at 10 mg/kg, po; format: ADME, organism-based; design: time < 24 hr, dose 10 mg/kg, route oral; conditions: plasma; outline: as §2
[9] = Cmax in nu/nu BALB/c mouse at 100 mg/kg, po; format: ADME, organism-based; design: dose 100 mg/kg, route oral; conditions: in vivo
[10] = AUC (0 to 24 hrs) in dog at 10 mg/kg, po; format: ADME, organism-based, Canis lupus familiaris; design: time < 24 hr, dose 10 mg/kg, route oral; conditions: plasma; outline: as §1
[11] = biological target: Sonic hedgehog protein (Mus musculus, UniProt Q62226); assay: Inhibition of recombinant mouse Shh-N expressed in mouse NIH3T3/Gli-luc cells assessed as inhibition of Gli1 expression after 48 hrs by luciferase reporter gene assay; format: cell-based
Outline: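 NIH3T3/Gli-luc cells were kept in DMEM with 10% FBS and 500 µg/mL G418, then seeded overnight on collagen-coated plates at 7.5×10³ cells/well (37 °C, 5% CO2). Final well conditions were 5.8% FBS, 1 µg/mL Shh-N and 0.03–1000 nM compound (n = 4 wells), incubated 48 h. Controls used 0.1% DMSO ± Shh-N. Read-out was Bright-Glo luciferase, and IC50 is the mean of four measurements.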

[12] = test system: Mus musculus; assay: Antitumor activity in Ptc1+/- p53-/- medulloblastoma allograft model of mouse assessed as tumor growth inhibition at 25 mg/kg, po qd for 14 days relative to control; format: functional
Outline: (§4)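 Medulloblastoma tumours were serially passaged subcutaneously in nude mice (CAnN.Cg-Foxn1nu). Treatment started at 150–250 mm³ tumour volume: oral dosing as a 0.5% methylcellulose suspension for 14 days, once daily per the figure legend. Tumours were measured by caliper, with V = (a×b²)/2. T/C% = mean treated (Vend−Vstart) / control (Vend−Vstart) × 100, with n = 5 and a 1-tailed Shirley-Williams test against vehicle.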

[13] = test system: Mus musculus; assay: Antitumor activity in Ptc1+/- p53-/- medulloblastoma allograft model of mouse assessed as tumor growth inhibition at 1 mg/kg, po qd for 14 days relative to control; format: functional; outline: as §4
[14] = Clearance in dog at 1 mg/kg, iv and 10 mg/kg, po; format: ADME, organism-based, Canis lupus familiaris; conditions: in vivo; outline: as §3
[15] = Volume of distribution at steady state in dog at 1 mg/kg, iv and 10 mg/kg, po; format: ADME, organism-based, Canis lupus familiaris; conditions: in vivo, read-out: Vdss; outline: as §3
[16] = Volume of distribution at steady state in rat at 1 mg/kg, iv and 10 mg/kg, po; format: ADME, organism-based; conditions: in vivo, read-out: Vdss; outline: as §3
[17] = test system: Mus musculus; assay: Gli1 mRNA expression level in human PAN-04 cells xenografted mouse tumor at 25 mg/kg, po after 24 hrs of first dose relative to control; conditions: PAN-04, po

Chain of Sonic hedgehog protein (Q62226 25-198 limits assumed): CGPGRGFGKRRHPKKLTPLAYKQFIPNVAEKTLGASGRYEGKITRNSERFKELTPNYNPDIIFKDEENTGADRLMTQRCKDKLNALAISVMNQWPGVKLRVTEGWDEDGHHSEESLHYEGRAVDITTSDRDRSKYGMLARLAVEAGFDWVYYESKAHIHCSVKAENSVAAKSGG

CCc1cc2c(c(OCC(F)(F)F)c(C(=O)NC3CCN(C(=O)CO)CC3)n2C)c(=O)n1CC(=O)c1ccccc1 [TAK-441]
bioavailability [1]: 90.3% | solubility [2]: 81 µg/mL (≈ 140 µM) | AUC(0-t) at 24 h [3]: 206000 ng·h/mL | AUC(0-t) at 24 h [4]: 5100 ng·h/mL | bioavailability [5]: 31.7% | AUC(0-t) at 24 h [6]: 2530 ng·h/mL | clearance [7]: 6.63 mL/min/kg | AUC(0-t) at 24 h [8]: 8030 ng·h/mL | Cmax [9]: 21500 ng/mL | AUC(0-t) at 24 h [10]: 45400 ng·h/mL | IC50 [11]: 4.4 nM | T/C [12]: 3% | T/C [13]: 46% | clearance [14]: 2.69 mL/min/kg | Vd [15]: 2.18 L/kg | Vd [16]: 0.682 L/kg

CCc1cc2c(c(OCCF)c(C(=O)NC3CCN(C(=O)CO)CC3)n2C)c(=O)n1CC(=O)c1ccccc1
solubility [2]: 69 µg/mL (≈ 128 µM) | IC50 [11]: 4.9 nM

CCc1cc2c(c(OCC(F)F)c(C(=O)NC3CCN(C(=O)CO)CC3)n2C)c(=O)n1CC(=O)c1ccccc1
solubility [2]: 84 µg/mL (≈ 150 µM) | IC50 [11]: 4.4 nM

COc1c(C(=O)NC2CCN(C(=O)CO)CC2)n(C)c2c1c(=O)n(CC(=O)c1ccccc1)c1ccccc21
level, % of control at 25 mg/kg [17]: 5% | solubility [2]: 8.4 µg/mL (≈ 15.8 µM) | AUC(0-t) at 24 h [3]: 32300 ng·h/mL | Cmax [9]: 3630 ng/mL

CCc1cc2c(c(OC)c(C(=O)NC3CCN(C(=O)CO)CC3)n2C)c(=O)n1CC(=O)c1ccccc1
solubility [2]: 63 µg/mL (≈ 124 µM) | IC50 [11]: 5.7 nM

CCOc1c(C(=O)NC2CCN(C(=O)CO)CC2)n(C)c2cc(CC)n(CC(=O)c3ccccc3)c(=O)c12
solubility [2]: 58 µg/mL (≈ 111 µM) | IC50 [11]: 6.9 nM

COc1c(C(=O)NC2CCN(C(=O)CO)CC2)n(C)c2c3c(n(CC(=O)c4ccccc4)c(=O)c12)CCCC3
solubility [2]: 80 µg/mL (≈ 150 µM) | IC50 [11]: 96 nM

CCc1c(C(=O)NC2CCN(C(=O)CO)CC2)n(C)c2cc(CC)n(CC(=O)c3ccccc3)c(=O)c12
IC50 [11]: 95 nM

COc1c(C(=O)NC2CCN(C(=O)CO)CC2)n(C)c2cc(C)n(CC(=O)c3ccccc3)c(=O)c12
solubility [2]: 77 µg/mL (≈ 156 µM) | IC50 [11]: 14 nM

From ChEMBL document CHEMBL2202960, “Discovery of the investigational drug TAK-441, a pyrrolo[3,2-c]pyridine derivative, as a highly potent and orally active hedgehog signaling inhibitor: modification of the core skeleton for improved solubility” (Bioorg Med Chem, 2012)
